Results as given in ChEMBL document CHEMBL3352355, “Synthesis of novel polysubstituted (2SR,4RS)-2-heteroaryltetrahydro-1,4-epoxy-1-benzazepines and cis-2-heteroaryl-4-hydroxytetrahydro-1H-1-benzazepines as antiparasitic agents” (Eur J Med Chem, 2014).

Key:
Trypanosoma cruzi [1] = experiment: Antiparasitic activity against epimastigote stage of Trypanosoma cruzi infected in Vero cells assessed as parasite growth inhibition […] by hemocytometery; format: functional, organism-based
Outline: (§1)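 Exponential-phase T. cruzi Sylvio X10 epimastigotes (LIT medium with hiFCS) or L. (L.) infantum MHOM/BR/74/PP75 promastigotes (RPMI 1640, hemin, HEPES, 10% hiFCS) were exposed to threefold serial dilutions (0.3–300 µg/mL) for 72 h at 28 °C. Viable parasites were counted by hemocytometer with 0.25% eosin yellow. IC50 came from sigmoidal regression, given as mean ± SD.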

[2] = Selectivity index, ratio of CC50 for African green monkey Vero cells to IC50 for epimastigote stage of Trypanosoma cruzi; format: functional
Outline: (§2)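 Selectivity index was calculated as CC50 in Vero (T. cruzi) or THP-1 (L. infantum) cells divided by parasite IC50. Both values came from 72 h mammalian-cell MTT assays and the parasite assays; SI ≥ 3 was defined as parasite-selective.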

Trypanosoma cruzi [3] = experiment: Antiparasitic activity against amastigote stage of Trypanosoma cruzi infected in Vero cells assessed as parasite growth inhibition after 24 hrs by hemocytometery; format: functional, organism-based
Outline: (§3)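 Host cells were Vero for T. cruzi (infected with tissue-derived trypomastigotes) and THP-1 (PMA-transformed, 10 ng/mL) for L. (L.) infantum (infected with late-phase promastigotes), at 1:10 cell:parasite for 24 h. Serial dilutions were given as two doses, the second on day 3 with a medium change. Read-out was % infected cells on methanol-fixed, Giemsa-stained slides (300 cells). IC50 came from sigmoidal regression; experiments in duplicate, concentrations in triplicate.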

Leishmania infantum [4] = experiment: Antiparasitic activity against amastigote stage of Leishmania infantum infected in THP1 cells assessed as parasite growth inhibition after 24 hrs by hemocytometery; format: functional, organism-based, THP-1; outline: as §3
[5] = Cytotoxicity against African green monkey Vero cells; format: cell-based; settings: chlorocebus sabaeus
Outline: (§4)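 Vero monolayers or THP-1 cells (made adherent with 10 ng/mL PMA), in RPMI 1640 with 10% hiFCS, were exposed to compound (0.3–300 µg/mL) for 72 h at 37 °C, 5% CO2. Viability was measured by MTT, with formazan dissolved in DMSO and read at 580 nm. % cytotoxicity was calculated against untreated cells; CC50 came from sigmoidal regression, given as mean ± SD.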

Leishmania infantum [6] = experiment: Antiparasitic activity against promastigote stage of Leishmania infantum infected in THP1 cells assessed as parasite growth inhibition […] by hemocytometery; format: functional, organism-based; settings: THP-1; outline: as §1
[7] = Selectivity index, ratio of CC50 for human THP1 cells to IC50 for promastigote stage of Leishmania infantum; format: functional, THP-1; outline: as §2
[8] = Cytotoxicity against human THP1 cells; format: cell-based; settings: THP-1 cells; outline: as §4
[9] = Selectivity index, ratio of CC50 for human THP1 cells to IC50 for amastigote stage of Leishmania infantum; format: functional, THP-1; outline: as §2
Leishmania infantum [10] = experiment: Antiparasitic activity against promastigote stage of Leishmania infantum assessed as parasite growth inhibition after 72 hrs by hemocytometery
[11] = Selectivity index, ratio of CC50 for African green monkey Vero cells to IC50 for amastigote stage of Trypanosoma cruzi; format: functional; outline: as §2
[12] = Trypanosoma cruzi, Vero, 24 h, read-out: IC50
[13] = Leishmania infantum, THP-1, 24 h, read-out: IC50

SMILES	IC50 (Trypanosoma cruzi [1]) [µM]	Selectivity Index [2]	IC50 (Trypanosoma cruzi [3]; [12]) [µM]	IC50 (Leishmania infantum [4]; [13]) [µM]	CC50 [5] [µM]	IC50 (Leishmania infantum [6]) [µM]	Selectivity Index [7]	CC50 [8] [µM]	IC50 (Trypanosoma cruzi [3]; vero)	IC50 (Leishmania infantum [4]; thp-1)	Selectivity Index [9]	IC50 (Leishmania infantum [10]) [µM]	Selectivity Index [11]
O[C@@H]1Cc2ccccc2N[C@H](c2ccco2)C1 (relative stereo)	884	>1.5	> 436	> 436	> 1310	696	0.3	236					
Cc1ccc([C@@H]2C[C@H](O)Cc3cc(OC(F)(F)F)ccc3N2)s1 (relative stereo)	65.7	0.4			23.9	11.3	8.6	98	ND(toxic)	ND(toxic)			
Cc1ccsc1[C@@H]1C[C@H](O)Cc2cc(F)ccc2N1 (relative stereo)	45.9	5.3	> 120	> 120	243	62.5	28.9	1810					
Cc1ccc([C@@H]2C[C@H]3Cc4ccccc4N2O3)o1 (racemic)	92.9	5.7	> 415	398	533		14.5	394			1	27.3	
Clc1ccc2c(c1)C[C@@H]1C[C@@H](c3ccc(Br)s3)N2O1 (racemic)	14.7	113.4	23.9	65.2	1660		>117.9	> 1690			>25.9	14.3	69.8
Cc1ccc([C@@H]2C[C@H](O)Cc3cc(F)ccc3N2)o1 (relative stereo)	115	7.2	> 383	> 383	823	141	>8.1	> 1150					
O[C@@H]1Cc2cc(OC(F)(F)F)ccc2N[C@H](c2cccs2)C1	87.8	0.2	> 101	> 101	20.4	13.8	4.4	61.5					
Cc1ccc([C@@H]2C[C@H](O)Cc3cc(OC(F)(F)F)ccc3N2)o1 (relative stereo)	42.7	1.9	> 102	> 102	82.1	12.8	9.7	124					
Cc1ccsc1[C@@H]1C[C@H]2Cc3cc(F)ccc3N1O2 (racemic)	102	5.9	330	204	601		2.9	221			1.1	75.9	1.8
Cc1ccsc1[C@@H]1C[C@H]2Cc3ccccc3N1O2 (racemic)	27.6	16.4	134	368	453		6.7	377			1	56.6	3.4
Cc1ccsc1[C@@H]1C[C@H]2Cc3cc(OC(F)(F)F)ccc3N1O2 (racemic)	47.2	1.3	202	> 293	61.7		>153.9	> 1760				11.4	0.3
Cc1ccc([C@@H]2C[C@H](O)Cc3cc(F)ccc3N2)s1 (relative stereo)	164	4.9	123	> 120	801	16.9	18.5	312					6.53
Cc1ccc([C@@H]2C[C@H](O)Cc3ccccc3N2)o1 (relative stereo)	120	3.1	> 411	> 411	370	189	1.4	262					
Cc1ccsc1[C@@H]1C[C@H](O)Cc2cc(OC(F)(F)F)ccc2N1 (relative stereo)	10.7	2.5		> 97.1	26.7	16.4	5.5	89.7	ND(toxic)				
Cc1ccc([C@@H]2C[C@H](O)Cc3ccccc3N2)s1 (relative stereo)	22.8	41.9	131	> 128	956		5.5	608				111	7.3
O[C@@H]1Cc2cc(F)ccc2N[C@H](c2ccoc2)C1	177	5.9	> 405	> 405	1040	365	1.9	689					
Fc1ccc2c(c1)C[C@@H]1C[C@@H](c3ccc(Br)s3)N2O1 (racemic)	34.7	>8.5	54.6	> 295	> 295		>40.6	> 295				7.3	>5.4
c1csc([C@@H]2C[C@H]3Cc4ccccc4N2O3)c1 (relative stereo)	198	11.6	> 411	406	2310		45.7	727			1.8	15.9	
Cc1ccc([C@@H]2C[C@H]3Cc4ccccc4N2O3)s1 (racemic)	147	6	91.5	> 389	878		9.6	497				52	9.6
O[C@@H]1Cc2cc(OC(F)(F)F)ccc2N[C@H](c2ccco2)C1 (relative stereo)	606	0.3	> 106	> 106	166	45.9	2.9	134					
Cc1ccc([C@@H]2C[C@H](O)Cc3cc(Cl)ccc3N2)o1 (relative stereo)	61.8	4.9	323	> 361	300	110	>9.9	> 1080					0.93
Brc1ccc([C@@H]2C[C@H]3Cc4ccccc4N2O3)s1 (racemic)	62.2	28.9	137	> 312	1800		34.7	1250				36.1	13.2
O[C@@H]1Cc2ccccc2N[C@H](c2cccs2)C1 (relative stereo)	219	4.5	> 408	138	986		5.3	773			5.6	146	
FC(F)(F)Oc1ccc2c(c1)C[C@@H]1C[C@@H](c3cccs3)N2O1 (racemic)	143	>2.1	73.9	> 306	> 306		>1.2	> 306				256	>4.1
C[C@@H]1[C@H](O)[C@@H](C)/C=C/C=C/C=C/C=C/C=C/C=C/C=C/[C@H](O[C@@H]2O[C@H](C)[C@@H](O)[C@H](N)[C@@H]2O)C[C@@H]2O[C@](O)(C[C@@H](O)C[C@@H](O)[C@H](O)CC[C@@H](O)C[C@@H](O)CC(=O)O[C@H]1C)C[C@H](O)[C@H]2C(=O)O [AMPHOTERICIN B]				0.01			927.5	29.7			456.6	0.03	
